Laboratory results: article PMC8083113 (Journal of medicinal chemistry, 2021)
Like-named read-outs stand apart in the source and are kept apart here.

Assays:
BxPC-3 [1] = assay: MTT cytotoxicity assay in BxPC-3; assay type: cell-based
Outline: (§1)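 Cells (3000–6000/well) are seeded and left overnight, then exposed to the test compound or DMSO vehicle for 3 days. MTT (3 mg/ml) is added for 3 h at 37 °C, and the formazan is dissolved in DMSO and read at 570 nm. IC50 comes from dose-response curves from three independent experiments, reported as mean ± SD.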

pSTAT3 = assay: Western blot of pSTAT3 in BxPC-3; assay type: cell-based; conditions: BxPC-3, 16 h treatment
Outline: (§2)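 BxPC-3 cells (500 × 10^3/well) are treated with the test compound (concentrations up to 5 μM) for 16 h. They are lysed at 4 °C by sonication in Tris/NaCl/Triton X-100/SDS buffer, pH 7.4, with protease and phosphatase inhibitors. Protein is measured by BCA, run on 10 or 12% gels and transferred to PVDF. Blots are probed overnight at 4 °C for STAT3/pSTAT3 (1:1000) and GAPDH (1:4000), imaged by near-infrared fluorescence, and quantified by densitometry.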

STAT3 [2] = target: T1, STAT3 (Homo sapiens, UniProt P40763); assay: Western blot of STAT3 in BxPC-3; assay type: cell-based; conditions: for effect on STAT3 expression: BxPC-3, 16 h, XD2–162 up to 5 μM, 1–6 at 0.5 μM
T1 sequence (P40763 whole entry): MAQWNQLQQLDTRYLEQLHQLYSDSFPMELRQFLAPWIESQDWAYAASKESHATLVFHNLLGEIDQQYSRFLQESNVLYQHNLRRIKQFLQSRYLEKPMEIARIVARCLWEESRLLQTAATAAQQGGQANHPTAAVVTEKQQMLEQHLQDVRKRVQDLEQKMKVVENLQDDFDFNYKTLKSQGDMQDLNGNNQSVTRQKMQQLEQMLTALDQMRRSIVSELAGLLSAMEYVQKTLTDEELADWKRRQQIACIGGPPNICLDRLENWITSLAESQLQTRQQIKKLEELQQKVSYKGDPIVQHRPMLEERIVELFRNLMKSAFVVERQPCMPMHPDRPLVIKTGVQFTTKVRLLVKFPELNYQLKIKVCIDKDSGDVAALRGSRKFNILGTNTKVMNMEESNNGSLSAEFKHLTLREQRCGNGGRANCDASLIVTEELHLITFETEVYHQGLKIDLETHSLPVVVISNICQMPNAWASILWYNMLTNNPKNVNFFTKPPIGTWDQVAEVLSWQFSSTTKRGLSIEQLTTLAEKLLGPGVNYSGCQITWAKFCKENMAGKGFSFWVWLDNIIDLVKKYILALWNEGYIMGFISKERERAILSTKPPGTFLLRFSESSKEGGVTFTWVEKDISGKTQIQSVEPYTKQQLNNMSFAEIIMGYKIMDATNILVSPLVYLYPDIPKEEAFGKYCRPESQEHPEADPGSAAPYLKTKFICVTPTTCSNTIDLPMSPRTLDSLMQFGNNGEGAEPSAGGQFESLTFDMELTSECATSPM
Outline: as §2

STAT3 [3] = target: T1, STAT3; assay: Western blot of STAT3 in OVCAR-3; assay type: cell-based; conditions: OVCAR-3, negative control incapable of binding CRBN
Outline: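 OVCAR-3 cells are seeded at 500 × 10^3/well and treated with the test compound at several concentrations and times (read-out at 12 h). Lysis is by sonication at 4 °C in Tris/NaCl/Triton X-100/SDS buffer, pH 7.4, with protease and phosphatase inhibitors. After BCA quantitation, SDS-PAGE and PVDF transfer, blots are probed for STAT3 (1:1000) and GAPDH (1:4000) and imaged by near-infrared fluorescence.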

MIA PaCa-2 = assay: MTT cytotoxicity assay in MIA PaCa-2; assay type: cell-based; conditions: read-out: IC50 (μM) MIA PaCa-2, 3 days, mean ± SD
Outline: as §1

tumor = conditions: within two weeks; cited from earlier work
STAT3 [4] = target: T1, STAT3; conditions: leukemia and lymphoma cell lines; cited from earlier work
[5] = Table S4; cited from earlier work
ZFP91 = ZFP91 (Homo sapiens, UniProt Q96JP5+Q96SW2); assay: Western blot of ZFP91 in BxPC-3; assay type: cell-based
ZFP91, sequence (Q96JP5 whole entry): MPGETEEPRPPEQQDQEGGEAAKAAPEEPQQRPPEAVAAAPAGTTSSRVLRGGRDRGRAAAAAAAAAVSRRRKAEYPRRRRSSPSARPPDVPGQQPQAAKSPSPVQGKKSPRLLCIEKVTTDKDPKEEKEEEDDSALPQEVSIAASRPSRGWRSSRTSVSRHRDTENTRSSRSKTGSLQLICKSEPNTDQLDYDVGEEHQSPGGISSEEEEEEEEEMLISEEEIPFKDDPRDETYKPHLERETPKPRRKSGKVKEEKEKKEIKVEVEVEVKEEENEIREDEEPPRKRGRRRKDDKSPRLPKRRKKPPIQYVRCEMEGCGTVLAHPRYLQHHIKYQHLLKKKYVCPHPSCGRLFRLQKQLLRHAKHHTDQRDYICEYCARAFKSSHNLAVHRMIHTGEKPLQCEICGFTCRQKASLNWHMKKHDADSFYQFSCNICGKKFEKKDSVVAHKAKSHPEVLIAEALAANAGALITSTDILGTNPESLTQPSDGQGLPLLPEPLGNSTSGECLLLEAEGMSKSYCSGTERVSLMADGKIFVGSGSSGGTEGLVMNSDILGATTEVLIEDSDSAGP
ZFP91, sequence (Q96SW2 whole entry): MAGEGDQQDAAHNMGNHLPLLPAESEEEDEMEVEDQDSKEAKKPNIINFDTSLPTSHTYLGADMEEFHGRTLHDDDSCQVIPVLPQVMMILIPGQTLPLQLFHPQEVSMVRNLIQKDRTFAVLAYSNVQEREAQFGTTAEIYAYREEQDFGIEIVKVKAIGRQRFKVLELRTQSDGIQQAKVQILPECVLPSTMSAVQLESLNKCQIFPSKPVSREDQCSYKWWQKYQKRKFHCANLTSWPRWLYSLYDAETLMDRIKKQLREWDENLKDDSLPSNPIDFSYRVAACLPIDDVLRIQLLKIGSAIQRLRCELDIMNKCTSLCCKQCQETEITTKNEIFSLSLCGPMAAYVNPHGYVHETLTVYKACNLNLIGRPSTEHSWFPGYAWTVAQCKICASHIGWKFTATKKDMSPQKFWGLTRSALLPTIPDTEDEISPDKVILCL
ZFP91, sequence (Q16531 whole entry partner): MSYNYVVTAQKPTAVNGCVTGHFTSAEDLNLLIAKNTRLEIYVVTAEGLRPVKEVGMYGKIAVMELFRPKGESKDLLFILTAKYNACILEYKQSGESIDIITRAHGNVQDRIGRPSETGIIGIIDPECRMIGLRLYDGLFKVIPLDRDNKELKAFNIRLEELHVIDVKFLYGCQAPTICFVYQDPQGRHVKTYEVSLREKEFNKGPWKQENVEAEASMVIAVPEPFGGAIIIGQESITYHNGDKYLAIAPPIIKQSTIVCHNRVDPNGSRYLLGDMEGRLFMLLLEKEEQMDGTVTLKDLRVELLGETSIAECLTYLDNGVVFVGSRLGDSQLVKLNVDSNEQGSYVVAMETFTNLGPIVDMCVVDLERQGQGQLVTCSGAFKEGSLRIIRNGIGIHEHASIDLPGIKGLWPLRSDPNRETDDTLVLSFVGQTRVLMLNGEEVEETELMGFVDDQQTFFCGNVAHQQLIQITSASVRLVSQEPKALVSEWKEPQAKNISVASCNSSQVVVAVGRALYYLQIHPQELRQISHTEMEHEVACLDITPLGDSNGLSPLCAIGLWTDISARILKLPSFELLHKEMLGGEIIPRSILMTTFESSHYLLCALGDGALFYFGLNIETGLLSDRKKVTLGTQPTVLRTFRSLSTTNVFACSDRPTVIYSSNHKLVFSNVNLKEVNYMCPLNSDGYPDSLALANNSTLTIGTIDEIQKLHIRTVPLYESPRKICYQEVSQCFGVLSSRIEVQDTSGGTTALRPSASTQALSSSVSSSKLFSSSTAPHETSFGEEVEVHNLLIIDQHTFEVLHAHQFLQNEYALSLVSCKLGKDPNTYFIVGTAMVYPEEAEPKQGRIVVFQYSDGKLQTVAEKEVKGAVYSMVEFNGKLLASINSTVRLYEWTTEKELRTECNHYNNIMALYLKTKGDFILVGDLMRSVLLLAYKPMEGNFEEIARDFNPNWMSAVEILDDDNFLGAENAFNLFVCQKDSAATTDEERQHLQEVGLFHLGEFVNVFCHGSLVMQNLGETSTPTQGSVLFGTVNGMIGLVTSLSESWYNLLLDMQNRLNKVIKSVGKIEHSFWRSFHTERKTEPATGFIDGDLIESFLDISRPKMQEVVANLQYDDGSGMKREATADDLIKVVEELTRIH

GSPT1 = GSPT1 (Homo sapiens, UniProt P15170); assay: Western blot of GSPT1 in BxPC-3; assay type: cell-based
GSPT1, sequence (Q96SW2 whole entry partner): as the sequence (Q96SW2 whole entry) above
GSPT1, sequence (Q16531 whole entry partner): as the sequence (Q16531 whole entry partner) above
GSPT1, sequence (P15170 whole entry): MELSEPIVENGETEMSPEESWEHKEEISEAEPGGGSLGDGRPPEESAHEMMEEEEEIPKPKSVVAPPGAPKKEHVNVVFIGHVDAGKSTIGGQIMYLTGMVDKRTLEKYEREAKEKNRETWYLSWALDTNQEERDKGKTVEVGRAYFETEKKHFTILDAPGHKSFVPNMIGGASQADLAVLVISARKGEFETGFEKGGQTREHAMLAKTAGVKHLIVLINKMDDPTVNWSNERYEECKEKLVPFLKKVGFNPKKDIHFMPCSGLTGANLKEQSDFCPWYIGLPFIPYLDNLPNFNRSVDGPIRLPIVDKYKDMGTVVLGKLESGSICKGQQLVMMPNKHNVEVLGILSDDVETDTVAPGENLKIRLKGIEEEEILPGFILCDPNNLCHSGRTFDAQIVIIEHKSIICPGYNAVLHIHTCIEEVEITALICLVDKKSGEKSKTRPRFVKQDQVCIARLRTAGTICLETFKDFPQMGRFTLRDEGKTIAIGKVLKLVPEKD
Outline: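 BxPC-3 cells (500 × 10^3/well) are exposed to the test compound for 16 h and lysed by sonication at 4 °C in Tris/NaCl/Triton/SDS buffer, pH 7.4, with protease and phosphatase inhibitors. After BCA quantitation, SDS-PAGE and PVDF transfer, membranes are probed overnight at 4 °C with anti-GSPT (1:1000) and GAPDH (1:4000). Detection uses near-infrared secondaries, with densitometric quantification.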

BxPC-3 [6] = assay: Colony formation assay in BxPC-3; assay type: cell-based; conditions: BxPC-3, 7–10 days
MTT assay = assay type: cell-based; conditions: Table S4
[7] = Homo sapiens, BXPC-3, 72 h, read-out: IC50 (μM) BxPC-3, MTT assay, 3 days, mean ± SD
[8] = read-out: IC50 (μM) BxPC-3, MTT assay, 3 days, mean ± SD

In the case of `O=C1CCC(N2C(=O)c3cccc(OCCCCNC(=O)c4cc5c(o4)C(=O)c4ccccc4C5=O)c3C2=O)C(=O)N1` (stereo not shown) [5–5a, N-(4-((2-(2,6-dioxopiperidin-3-yl)-1,3-dioxoisoindolin-4-yl)oxy)butyl)-4,9-dioxo-4,9-dihydronaphtho[2,3-b]furan-2-carboxamide], the “fold more potent than 5–5b” value (BxPC-3 [1]; cytotoxicity IC50) is reported as about 2 fold.

`O=C1CCC(N2C(=O)c3cccc(NCCCC4CCN(CCNC(=O)c5cc6c(o5)C(=O)c5ccccc5C6=O)CC4)c3C2=O)C(=O)N1` (stereo not shown) [3–6c, N-(2-(4-(3-((2-(2,6-dioxopiperidin-3-yl)-1,3-dioxoisoindolin-4-yl)amino)propyl)piperidin-1-yl)ethyl)-4,9-dioxo-4,9-dihydronaphtho[2,3-b]furan-2-carboxamide] showed an IC50 (BxPC-3 [1]; [7]) of under 1 µM.

In the case of `CN1C(=O)CCC(N2C(=O)c3cccc(NCCCCCC4CCN(CCNC(=O)c5cc6c(o5)C(=O)c5ccccc5C6=O)CC4)c3C2=O)C1=O` (stereo not shown) [11–7, N-(2-(4-(5-((2-(1-methyl-2,6-dioxopiperidin-3-yl)-1,3-dioxoisoindolin-4-yl)amino)pentyl)piperidin-1-yl)ethyl)-4,9-dioxo-4,9-dihydronaphtho[2,3-b]furan-2-carboxamide], the “concentration at which a decrease in pSTAT3 level was achieved” value (pSTAT3) is reported as 5 μM and the “effect on STAT3 expression” value (STAT3 [2]) is reported as “did not have any effect”.

For `O=C(NCCOCCOCCNc1cccc2c1C(=O)N(C1CCCNC1=O)C2=O)c1cc2c(o1)C(=O)c1ccccc1C2=O` (stereo not shown) [10–5, N-(2-(2-(2-((1,3-dioxo-2-(2-oxopiperidin-3-yl)isoindolin-4-yl)amino)ethoxy)ethoxy)ethyl)-4,9-dioxo-4,9-dihydronaphtho[2,3-b]furan-2-carboxamide], the “activity on STAT3 expression compared with XD97” value (STAT3 [3]) was “comparable activity to XD97”.

For “N-(2-(2-(2-((2-(2,6-dioxopiperidin-3-yl)-1,3-dioxoisoindolin-5-yl)amino)ethoxy)ethoxy)ethyl)-4,9-dioxo-4,9-dihydronaphtho[2,3-b]furan-2-carboxamide [6–6c]”, the IC50 (BxPC-3 [1]; [8]) was 23.8 ± 3.9 µM and the IC50 (MIA PaCa-2) was 10.5 ± 3 µM.

For `NC(=O)CC[C@H](NC(=O)[C@@H]1CC[C@@H]2CCN(C(=O)CCCCCC#Cc3cccc4c3CN(C3CCC(=O)NC3=O)C4=O)C[C@H](NC(=O)c3cc4cc(C(F)(F)P(=O)(O)O)ccc4[nH]3)C(=O)N21)C(=O)NC(c1ccccc1)c1ccccc1` (stereo partly shown) [SD-36], the tumor response (tumor) is listed as “complete tumor regression” and the “DC50 values for STAT3 degradation (in words)” value (STAT3 [4]) is listed as “nanomolar”.

For `O=C(NCCN1CCCCC1)c1cc2c(o1)C(=O)c1ccccc1C2=O` [1–6, reference compound], the “effect on STAT3 expression” value (STAT3 [2]) is listed as “did not have any effect” and the “greater cytotoxicity than napabucasin” value [5] is listed as over 10 fold.

“N-(5-(2-(2,6-dioxopiperidin-3-yl)-1-oxoisoindolin-4-yl)pentyl)-4,9-dioxo-4,9-dihydronaphtho[2,3-b]furan-2-carboxamide [8–1]” showed an IC50 (BxPC-3 [1]; [8]) of 13.8 ± 7.7 µM and an IC50 (MIA PaCa-2) of 6.4 ± 3.4 µM.

For `O=C1CCC(N2C(=O)c3cccc(NCCCCCC4CCN(CCNC(=O)c5cc6c(o5)C(=O)c5ccccc5C6=O)CC4)c3C2=O)C(=O)N1` (stereo not shown) [3–6d, N-(2-(4-(5-((2-(2,6-dioxopiperidin-3-yl)-1,3-dioxoisoindolin-4-yl)amino)pentyl)piperidin-1-yl)ethyl)-4,9-dioxo-4,9-dihydronaphtho[2,3-b]furan-2-carboxamide], the “ZFP91 expression at the earlier time point” value (ZFP91; BxPC-3, 4 h) was “no effect”, the IC50 (BxPC-3 [1]; [7]) was under 1 µM and the “concentration at which a decrease in pSTAT3 level was achieved” value (pSTAT3) was 1 μM. The GSPT1 protein level (GSPT1) was “did not degrade”, the “inhibition of colony formation” value (BxPC-3 [6]) was “greater inhibitory activity than napabucasin” and the “concentration at which a decrease in STAT3 protein expression was observed” value (STAT3 [2]; BxPC-3, 16 h treatment) was 5 µM.

With `Nc1cccc2c1C(=O)N(C1CCC(=O)NC1=O)C2=O` (stereo not shown) [Pomalidomide] the “no cytotoxicity in the MTT assay up to” value (MTT assay) was over 30 µM.

With `CC(=O)c1cc2c(o1)C(=O)c1ccccc1C2=O` [NP, 2-acetylbenzo[f][1]benzofuran-4,9-dione, reference compound] the ZFP91 protein level (ZFP91; BxPC-3, 16 h, up to 3 μM) was “no effect” and the GSPT1 protein level (GSPT1) was “not affected”.
